Test results published in ChEMBL document CHEMBL4043131, “New prodrugs of two pyrimidine acyclic nucleoside phosphonates: Synthesis and antiviral activity” (Bioorg Med Chem, 2017).
Activity calls are given as the source filed them. The calls are words filed in the database; no cut-off is given here.

What was measured:
Human alphaherpesvirus 1 [1] = experiment: Antiviral activity against thymidine kinase-deficient ACV-resistant Herpes simplex virus 1 KOS infected in HEL cells assessed as inhibition of virus-induced cytopathic effect; type: functional, cell-based; conditions: Human alphaherpesvirus 1, KOS
HEL = experiment: Cytotoxicity against HEL cells assessed as reduction in cell growth after 3 days by coulter counter method; type: cell-based; conditions: human, hel, 72 h
Summary of the method: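 HEL cells were seeded at 5 × 10³ cells/well and grown for 24 h, then given medium containing graded compound concentrations. After 3 days at 37 °C, cells were counted by Coulter counter.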

Human betaherpesvirus 5 [2] = experiment: Antiviral activity against Human cytomegalovirus AD169 infected in HEL cells assessed as inhibition of virus-induced cytopathic effect; type: functional, cell-based; conditions: Human betaherpesvirus 5, AD169, HEL
Summary of the method: (§1)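 Confluent cell monolayers were infected with 100 CCID50 of virus (1 CCID50 = dose infecting 50% of cultures) and incubated with varying compound concentrations. Cytopathicity was scored once complete in untreated infected controls.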

Vaccinia virus = experiment: Antiviral activity against Vaccinia virus Lederle infected in HEL cells assessed as inhibition of virus-induced cytopathic effect; type: functional, cell-based; conditions: Orthopoxvirus vaccinia
Human alphaherpesvirus 1 [3] = experiment: Antiviral activity against wild type Herpes simplex virus 1 KOS infected in HEL cells assessed as inhibition of virus-induced cytopathic effect; type: functional, cell-based; conditions: Human alphaherpesvirus 1, KOS
Human alphaherpesvirus 2 = experiment: Antiviral activity against Herpes simplex virus 2 G infected in HEL cells assessed as inhibition of virus-induced cytopathic effect; type: functional, cell-based; conditions: Human alphaherpesvirus 2, strain G; summary of the method: as §1
Human betaherpesvirus 5 [4] = experiment: Antiviral activity against Human cytomegalovirus Davis infected in HEL cells assessed as inhibition of virus-induced cytopathic effect; type: functional, cell-based; conditions: Human betaherpesvirus 5, Davis; summary of the method: as §1
Influenza A virus H3N2 = experiment: Antiviral activity against Influenza A virus H3N2 infected in HEL cells assessed as inhibition of virus-induced cytopathic effect; type: functional, cell-based
Human alphaherpesvirus 3 [5] = experiment: Antiviral activity against wild type thymidine kinase expressing Varicella-Zoster virus Oka infected in HEL cells assessed as inhibition of virus-induced plaque formation; type: functional, cell-based; conditions: Human alphaherpesvirus 3, Oka
Summary of the method: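 Confluent HEL cultures were inoculated with 20 PFU of VZV and incubated with varying compound concentrations. Plaques were counted once formation was complete in untreated infected controls.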

[6] = Antiviral activity against Respiratory syncytial virus A strain long infected in human HeLA cells assessed as inhibition of virus-induced cytopathic effect; type: functional, cell-based; summary of the method: as §1
Influenza B virus = experiment: Antiviral activity against influenza B virus infected in HEL cells assessed as inhibition of virus-induced cytopathic effect; type: functional, cell-based
Human respirovirus 3 = experiment: Antiviral activity against Parainfluenza virus 3 infected in African green monkey Vero cells assessed as inhibition of virus-induced cytopathic effect; type: functional; summary of the method: as §1
Human alphaherpesvirus 3 [7] = experiment: Antiviral activity against wild type thymidine kinase-deficient Varicella-Zoster virus 07-1 infected in HEL cells assessed as inhibition of virus-induced plaque formation; type: functional, cell-based; conditions: Human alphaherpesvirus 3, 07-1, HEL
Summary of the method: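 HEL fibroblast monolayers were infected with 20 PFU of VZV and kept with varying compound concentrations. Plaques were counted once formation was complete in untreated infected controls.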

Feline coronavirus = experiment: Antiviral activity against Feline coronavirus infected in CRFK cells assessed as inhibition of virus-induced cytopathic effect; type: functional, cell-based
[8] = tested on: Mammalian orthoreovirus 1; experiment: Antiviral activity against Reovirus-1 infected in African green monkey Vero cells assessed as inhibition of virus-induced cytopathic effect; type: functional; summary of the method: as §1
Punta Toro virus = experiment: Antiviral activity against Punta Toro virus infected in African green monkey Vero cells assessed as inhibition of virus-induced cytopathic effect; type: functional; summary of the method: as §1
Influenza A virus = experiment: Antiviral activity against Influenza A virus (H1N1) infected in HEL cells assessed as inhibition of virus-induced cytopathic effect; type: functional, cell-based
[9] = tested on: Vesicular stomatitis virus; experiment: Antiviral activity against Vesicular stomatitis virus infected in HEL cells assessed as inhibition of virus-induced cytopathic effect; type: functional, cell-based
Coxsackievirus B4 = experiment: Antiviral activity against Coxsackie virus B4 infected in human HeLA cells assessed as inhibition of virus-induced cytopathic effect; type: functional, cell-based; summary of the method: as §1
Sindbis virus = experiment: Antiviral activity against Sindbis virus infected in African green monkey Vero cells assessed as inhibition of virus-induced cytopathic effect; type: functional; summary of the method: as §1

Compound | EC50 (Human alphaherpesvirus 1 [1]) [µM] | CC50 (HEL) [µM] | EC50 (Human betaherpesvirus 5 [2]) [µM] | EC50 (Vaccinia virus) [µM] | EC50 (Human alphaherpesvirus 1 [3]) [µM] | EC50 (Human alphaherpesvirus 2) [µM] | EC50 (Human betaherpesvirus 5 [4]) [µM] | Activity (Influenza A virus H3N2) | EC50 (Human alphaherpesvirus 3 [5]) [µM] | Activity [6] | Activity (Influenza B virus) | Activity (Human respirovirus 3) | EC50 (Human alphaherpesvirus 3 [7]) [µM] | Activity (Feline coronavirus) | Activity [8] | Activity (Punta Toro virus) | Activity (Influenza A virus) | Activity [9] | Activity (Coxsackievirus B4) | Activity (Sindbis virus)
Nc1ccn(C[C@@H](CO)OCP(=O)(O)O)c(=O)n1 [CIDOFOVIR] | 2.66 | 216 | 0.87 | 22.2 | 2.93 | 1.39 | 0.76 |  |  |  |  |  |  |  |  |  |  |  |  | 
Nc1nc2c(ncn2COCCO)c(=O)[nH]1 [ACYCLOVIR] |  | > 440 |  | > 250 |  | 0.18 |  |  |  |  |  |  |  |  |  |  |  |  |  | 
CCCCCCCCCCCCCCCCCCOCCNc1ncn(CCOCP(=O)(OCCOCCCCCCCCCCCCCCCCCC)OCCOCCCCCCCCCCCCCCCCCC)c(=O)n1 | > 100 |  | > 100 | > 100 | > 100 | > 100 | > 100 | inactive | 44.7 | inactive | inactive | inactive | 100 | inactive | inactive | inactive | inactive | inactive | inactive | inactive
CC(C)OC(=O)OCOP(=O)(COCCn1cnc(N)nc1=O)OCOC(=O)OC(C)C | 22 |  | 26.2 | > 100 | 22 | 22 | 20 | inactive | 15.3 | inactive | inactive | inactive | 23.2 | inactive | inactive | inactive | inactive | inactive | inactive | inactive
CC(C)OC(=O)OCOP(=O)(O)COCCn1cnc(N)nc1=O | > 100 |  | > 100 | > 100 | > 100 | > 100 | > 100 | inactive | 48.9 | inactive | inactive | inactive | 48.9 | inactive | inactive | inactive | inactive | inactive | inactive | inactive
CC(C)(C)C(=O)OCOP(=O)(COCCOc1cc(N)nc(N)n1)OCOC(=O)C(C)(C)C | 14.5 | 16.6 | 47.4 |  | 10 | 9.5 | 36.5 | inactive | 0.67 | inactive | inactive | inactive | 1.26 | inactive | inactive | inactive | inactive | inactive | inactive | inactive
Nc1nc(O)c2ncn(COC(CO)CO)c2n1 [GANCICLOVIR] |  | ≥ 308 |  | > 100 |  |  |  |  |  |  |  |  |  |  |  |  |  |  |  | 
CCCCCCCCCCCCCCCCCCOCCOP(=O)(COCCn1cnc(N)nc1=O)OCCOCCCCCCCCCCCCCCCCCC | > 100 |  | > 20 | > 100 | > 100 | > 100 | > 20 | inactive | > 4 | inactive | inactive | inactive | > 0.8 | inactive | inactive | inactive | inactive | inactive | inactive | inactive
O=c1[nH]c(=O)n([C@H]2C[C@H](O)[C@@H](CO)O2)cc1/C=C/Br [BRIVUDINE] |  | 242 |  | 19.1 |  | 141 |  |  | 0.024 |  |  |  | 58.8 |  |  |  |  |  |  | 
